From PMC4293705 (ChemPlusChem, 2012)
“And” between values parts separate entries of the source, which are not always exact repeats. Identical values can stand only once. Like-named read-outs stand apart in the source and are kept apart here. Marks after values point to notes of the source that are not given here.

Legend:
[1] = system: human hepatocarcinoma HepaRG cells; test: Extracellular LDH leakage; format: cell-based; conditions: 72 h; for % LDH/control with Fe^III 20 μM / % LDH/control without Fe^III: cell supernatant
[2] = system: HUVEC; test: BrdU assay, HUVEC survival; format: cell-based, human; conditions: 48 h; for effect on HUVEC survival: 10^−8 to 10^−5 M
Summary of the method: (§1)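 Survival version of the BrdU kit assay. HUVEC (2 × 10^4/well) in 1 % FBS; MDA-MB-231 (1.5 × 10^4/well) in 0 % FBS; triplicate wells. After 24 h serum-free phenol-red-free synchronisation, cells exposed 48 h to test compound at 10−8–10−5 M. BrdU (0.01 mM final) added, re-incubated 2–24 h, OD at 450 and 595 nm. Normalised to untreated controls after background subtraction.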

[3] = system: HUVEC; test: BrdU assay, HUVEC proliferation; format: cell-based, human; conditions: 48 h; for effect on HUVEC proliferation: 10^−8 to 10^−5 M
Summary of the method: (§2)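 HUVECs grown on 0.2 % gelatin in M199 with 20 % FBS and ECGS, passages 2–5. HUVEC seeded at 2 × 10^4 and MDA-MB-231 at 1.5 × 10^4 cells/well, in triplicate. Next day, G1-synchronised 24 h in serum-free phenol-red-free medium. Test compound (10−8–10−5 M) given in 10 % FBS for 48 h. BrdU (0.01 mM final) added for 2–24 h; OD read at 450/595 nm. Values background-subtracted and normalised to untreated controls.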

[4] = system: HUVEC; test: Wound-healing assay, HUVEC migration; format: cell-based, human; conditions: 16 h; for effect on HUVEC migration versus control: 10^−6 to 10^−5 M
Summary of the method: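 HUVECs (4 × 10^5/well) plated on 0.2 % gelatin; wound made after 24 h on the confluent layer. Cells then treated 16 h with test compound (10−5 to 10−6 M) in phenol-red-free M199 with 10 % FBS and photographed at 16 h. Genistein 30 μg mL−1 and EGF 50 ng mL−1 as references. At least three experiments; mean ± SEM; ANOVA/Student's test.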

[5] = format: physicochemical; conditions: I = 0.1 M (KCl), T = 298 K, H2O/DMSO v/v 30:70; for Log β 1 1–3 (stability constant of Fe^III complex): 5a value by potentiometric and spectrophotometric titrations; for Log β 1 1–2 (stability constant of Fe^III complex): potentiometric and spectrophotometric titrations
Summary of the method: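 Performed in H2O/DMSO 30:70 v/v […], I = 0.1 (KCl), 25 °C under argon. Ligand at 10−4–10−5 M with EDTA-standardised FeCl3 at metal:ligand ratios 1:3, 1:2 and 1:1. Potentiometric and spectrophotometric titrations covered pH 1–13. For spectrophotometry, acidified FeIII–ligand solutions were titrated with KOH to pH 6.5, recording UV-visible spectra after each addition at 25.0 °C. pKw 17.16.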

[6] = system: MDA-MB-231 cells; test: BrdU assay, MDA-MB-231 cell proliferation; format: cell-based; conditions: 48 h; for effect on MDA-MB-231 cell proliferation: 10^−8 to 10^−5 M
Summary of the method: as §2

[7] = Protonation constants by potentiometric titration in H2O/DMSO; format: physicochemical; conditions: for pKa: H2O/DMSO (v/v 30:70) solution
Summary of the method: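 Ligand (10−4–10−5 M, from DMSO solutions) titrated in H2O/DMSO 30:70 v/v at I = 0.1 (KCl), 25 °C, under argon. Automated titration with carbonate-free KOH standardised against potassium hydrogen phthalate. Read on a glass electrode with Ag/AgCl reference; 120–150 points per titration; pKw 17.16. Constants from nonlinear least-squares refinement of the potentiometric data.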

[8] = system: human hepatocarcinoma HepaRG cells; test: SDH activity; format: cell-based
[9] = log D determination by micro-HPLC; format: physicochemical; conditions: for log D: pH 7, n-octanol/phosphate buffer, HPLC
[10] = system: HUVEC; test: Matrigel assay, HUVEC capillary-tube formation; format: cell-based, human; conditions: 16 h; for effect on HUVEC capillary tube formation versus control: 10^−6 to 10^−5 M
Summary of the method: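 Forty thousand HUVECs seeded on Matrigel in M199 with 10 % FBS containing test compound (10−5 to 10−6 M) and incubated 16 h. Capillary network length quantified by image analysis of micrographs. Untreated cells as control; genistein 30 μg mL−1 (inhibitor) and EGF 50 ng mL−1 (activator) as references. At least three separate experiments; mean ± SEM; ANOVA and Student's test.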

[11] = system: MDA-MB-231 cells; test: BrdU assay, MDA-MB-231 cell survival; format: cell-based; conditions: 48 h; for effect on MDA-MB-231 cell survival: 10^−8 to 10^−5 M
Summary of the method: as §1

[12] = system: HepaRG cells
[13] = reported in the literature; cited from earlier work
[14] = reported value; cited from earlier work
[15] = I = 0.1 M (KCl), T = 298 K, H2O/DMSO v/v 30:70
[16] = read-out: SDH, IC50 without Fe^III, HepaRG cells, 72 h treatment, MTT assay

Row | SMILES | % LDH/control with Fe^III 20 μM ([1]; compound 10 μM) | % LDH/control without Fe^III ([1]; compound 10 μM) | % LDH/control with Fe^III 20 μM ([1]; compound 100 μM) | % LDH/control without Fe^III ([1]; compound 100 μM) | Log β 1 2–6 (stability constant of Fe^III complex) [5] | Log β 1 1–3 (stability constant of Fe^III complex) [5] | Log β 0 1–1 (overall protonation constant) [7, 15] | Log β 0 1–2 (overall protonation constant) [7, 15] | Log β 0 1–3 (overall protonation constant) [7, 15] | pKa1 [7, 15] | pKa2 [7, 15] | pKa3 [7, 15] | IC50 [8, 16] | log D [9] | membrane diffusion / presence in intracellular medium after cell lysis [12] | effect on HUVEC survival [2] | effect on HUVEC proliferation [3] | effect on HUVEC migration versus control [4] | Log β 1 1–2 (stability constant of Fe^III complex) [5] | effect on MDA-MB-231 cell proliferation [6] | also measured
1 | O=C(CCOCCOc1c2cccc1Cc1cccc(c1O)Cc1cccc(c1O)Cc1cccc(c1O)C2)Nc1ccc(-n2nc(-c3ccccc3O)nc2-c2ccccc2O)cc1 [5a, 25-{1-[2-(2-{4-[3,5-Bis-(2-hydroxyphenyl)-1,2,4-triazol-1-yl]phenyl}carbamoylethoxy)ethoxy]}-26,27,28-trihydroxycalix[4]arene] | 67 ±6% | 105% and 105 ±11% | 187 ±5% | 200 ±15% | −19.23(8) | −1.74(1) ^[c] | −6.67(2) | −17.12(2) | −29.63(2) | 6.67 | 10.45 | 12.51 | 6 ± 1 µM | 4.59 (±0.06) | found in the intracellular medium | – | – | – | – | – | concentrations inducing a cytotoxic effect (membrane damage, LDH leakage) ([1]; deduced from dose–effect curves): higher than 10 μM; decrease of HUVEC survival versus control ([2]; 10^−5 M): 65%; decrease of HUVEC survival versus control ([2]; 10^−6 M): 56%; decrease of HUVEC survival versus control ([2]; 10^−7 M): 28%; reduction of HUVEC proliferation versus control ([3]; 10^−5 M): 74%; reduction of HUVEC proliferation versus control ([3]; 10^−6 M): 51%; reduction of HUVEC proliferation versus control ([3]; 10^−7 M): 46%; reduction of HUVEC migration versus control ([4]; 10^−5 M): 59%; reduction of HUVEC migration versus control ([4]; 10^−6 M): 51%; decrease of MDA-MB-231 cell proliferation versus control ([6]; 10^−5 M): 73%; decrease of MDA-MB-231 cell proliferation versus control ([6]; 10^−6 M): 62%; decrease of MDA-MB-231 cell proliferation versus control ([6]; 10^−7 M): 33%; concentrations at which the compound is cytostatic ([8]; HepaRG cells, 72 h, deduced from dose–effect curves): lower than 10 μM; SDH value relative to the control ([8]; compound 10 μM, HepaRG cells, 72 h): 6%; decrease of HUVEC ability to form capillary tubes versus control ([10]; 10^−5 M): 48%; decrease of HUVEC ability to form capillary tubes versus control ([10]; 10^−6 M): 42%; decrease of MDA-MB-231 survival versus control ([11]; 10^−5 M): 58%; decrease of MDA-MB-231 survival versus control ([11]; 10^−6 M): 51%
2 | O=C(CCOCCOc1c2cccc1Cc1cccc(c1O)Cc1cccc(c1OCCOCCC(=O)Nc1ccc(-n3nc(-c4ccccc4O)nc3-c3ccccc3O)cc1)Cc1cccc(c1O)C2)Nc1ccc(-n2nc(-c3ccccc3O)nc2-c2ccccc2O)cc1 [5b, 25,27-Bis-{1-[2-(2-{4-[3,5-bis(2-hydroxyphenyl)-1,2,4-triazol-1-yl]-phenyl}carbamoylethoxy)ethoxy]}-26,28-dihydroxycalix[4]arene] | 91 ±11% | 76 ±4% | 69 ±6% | 103 ±2% | – | −5.08(6) | −9.88(3) | −21.11(3) | −33.21(3) | 9.88 | 11.23 | 12.10 | 90 ± 7 µM | 3.49 (±0.05) | found in the intracellular medium | did not show any effect | did not show any effect | did not show any effect | −2.35(8) ^[c] | did not show any effect | Log β 0 1–4 (overall protonation constant) [7, 15]: −46.38(6); Log β 0 1–5 (overall protonation constant) [7, 15]: −59.85(4); pKa4 [7, 15]: 13.17; pKa5 [7, 15]: 13.47; reduction of the lipophilicity in comparison with 5a ([9]; from log D at pH 7): about 12 fold; effect on HUVEC capillary tube formation versus control [10]: did not show any effect; effect on MDA-MB-231 cell survival [11]: did not show any effect
3 | Oc1c2cccc1Cc1cccc(c1O)Cc1cccc(c1O)Cc1cccc(c1O)C2 [compound 6, calix[4]arene] | – | – | – | – | – | – | – | – | – | – | – | – | – | – | – | – | – | – | – | – | pKa (easily deprotonated site of the calix[4]arene core) ([7]; acid–base properties in solution): 4.6
4 | O=C(O)c1ccc(-n2nc(-c3ccccc3O)nc2-c2ccccc2O)cc1 [ICL670, deferasirox, reference compound] | 80 ±5% | 87 ±7% | 88 ±1% | 101 ±13% | −20.35(8) | −6.48(9) | −5.56(5) | −16.55(7) | −29.53(7) | – | – | – | – | – | – | did not show any effect | did not show any effect | did not show any effect | −1.06(9) ^[c] | did not show any effect | Log β 1 2–5 (stability constant of Fe^III complex) [5]: −13.72(9); pFe [13]: 23.5; pKa ([7]; pKa1, I = 0.1 M (KCl), T = 298 K, H2O/DMSO v/v 30:70): 5.56; pKa ([7]; pKa2, I = 0.1 M (KCl), T = 298 K, H2O/DMSO v/v 30:70): 11; pKa ([7]; pKa3, I = 0.1 M (KCl), T = 298 K, H2O/DMSO v/v 30:70): 13; IC50 ([8]; Homo sapiens, HepaRG, 72 h, read-out: SDH, IC50 with Fe^III 20 μM): 61 ± 7 µM; IC50 ([8]; Homo sapiens, HepaRG, 72 h, read-out: SDH, IC50 without Fe^III): 11 ± 4 µM; log D [14]: −0.1; effect on HUVEC capillary tube formation versus control [10]: did not show any effect; effect on MDA-MB-231 cell survival [11]: did not show any effect
